Screening results as filed in PubChem BioAssay.
The list is not random: actives were taken first. Their share in the collection is about 1.4%.
SR-BI uptake up: SR-BI HDL lipid transfer activation; CHO ldlA[mSR-BI] cells, DiI-HDL uptake fluorescence, 3 h; 100 = double the neutral-control signal; activation, % at 12.5 µM; actives 0.096% (n = 320,000); AID 504775;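 active means mean replicate activation of at least 60% and every replicate at or above 60%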
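system = CHO ldlA[mSR-BI] cells, LDL receptor-null, SR-BI overexpressing | medium = Ham's F12 with 0.5% BSA, HEPES 25 mM, pH 7.4 | probe or stimulus = DiI-HDL 10 µg/mL | compound dosing = single-point compound dose | incubation = compound exposure 3 h, 37 °C | technique = DiI fluorescence, bottom read | read-out = cell-associated DiI fluorescence as measure of HDL uptake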
Vif inh: HIV Vif inhibition; inhibition, % at 7.49 µM; actives 0.35% (n = 340,000); HEK293T cells, Vif self-association by quenched fluorescence, imaging, 24 h; in the data active means inhibition above about 50%, passing the limit was not always enough
PKA-R1A act: activates the PKA-R1A holoenzyme complex. activation, % at 11.4 µM. P00514+P68181. PKA-R1A dissociation, Cy5-IP20 fluorescence polarization; scaled: DMSO 0%, 113 µM cGMP 100%. actives 0.083% (n = 340,000);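 active means percent activation above the mean of all tested compounds plus 3 SD, cut at about 19% in these data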;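 further: higher means more PKAc released from R1A so a rise in polarization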
SR-BI DiI inh: inhibitors of mouse SR-BI mediated HDL lipid uptake | AID 488896 | actives 0.96% (n = 320,000) | inhibition, % at 12.5 µM | Q61009 | ldlA[mSR-BI] CHO cells, DiI-HDL uptake fluorescence, 3 h;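 active means mean replicate inhibition of at least 70% and a set share of replicates each scoring 70 or more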
PKA-R2B activ: activators of human PKA-R2B complex; P22694+P31323; PKA-R2B holoenzyme dissociation, Cy5-IP20 fluorescence polarization; R2B truncated from residue 108, S112A mutant; 0% DMSO only, 100% 113 µM cGMP; activation, % at 11.4 µM; actives 0.079% (n = 340,000); AID 504700;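 active means activation above a cutoff set at the mean over all compounds plus 3 SD, cut at about 18% in these data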;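 further: higher means more holoenzyme dissociation and a rise in polarization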
Target sequence (P31323 whole entry, looked up, other chains not shown, the tested form may be a part): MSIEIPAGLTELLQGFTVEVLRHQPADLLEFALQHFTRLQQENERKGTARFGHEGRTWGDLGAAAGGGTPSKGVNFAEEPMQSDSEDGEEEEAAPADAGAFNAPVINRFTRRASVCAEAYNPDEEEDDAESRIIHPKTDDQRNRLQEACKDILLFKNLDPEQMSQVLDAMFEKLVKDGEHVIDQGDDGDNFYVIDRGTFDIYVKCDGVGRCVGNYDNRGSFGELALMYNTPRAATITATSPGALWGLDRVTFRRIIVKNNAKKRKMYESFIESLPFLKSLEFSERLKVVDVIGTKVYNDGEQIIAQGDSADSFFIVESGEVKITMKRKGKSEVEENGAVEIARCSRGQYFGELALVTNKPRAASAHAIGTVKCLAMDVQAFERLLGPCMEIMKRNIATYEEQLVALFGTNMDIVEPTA
Of the large screens only hits and unclear results are named; the others gave an inactive call.

COc1cc(OC)cc(C(=O)Nc2cccc(N3CCCC3)c2)c1	SR-BI DiI inh 87
Cc1ccc(N(C)S(=O)(=O)c2cccc(C(=O)N3CCN(Cc4ccccc4)CC3)c2)cc1	none
CCc1cc(C(=O)NCC(c2cccs2)N2CCOCC2)sc1C (centres undefined)	none
COc1ccc(NC(=O)c2cccc(S(=O)(=O)N3CCN(C)CC3)c2)c(OC)c1	Vif inh 54 (no result: SR-BI uptake up, SR-BI DiI inh)
CCc1ccc(/C=N/NC(=O)c2cc(C3CC3)nc3ccc(Br)cc23)s1	SR-BI DiI inh 87
COc1ccc2nc3ccccc3nc2c1NC(=O)c1ccc(Cl)cc1	Vif inh 106
O=C(NN=C(Cc1ccccc1)Cc1ccccc1)c1ccccc1O	SR-BI uptake up 299 (no result: PKA-R1A act, PKA-R2B activ)
CCCCn1c(=O)c(CCC(=O)OCC(=O)NC(=O)NCCOC)nc2ccccc21	none (no result: Vif inh)
COc1ccc(CN(CC(=O)NC2CCCC2)C(=O)CN2C(=O)COc3ccccc32)cc1	Vif inh 54
Cc1cc(C)c2nc3sc(C(=O)N4CCOCC4)c(N)c3cc2c1	Vif inh 67 (no result: SR-BI uptake up, SR-BI DiI inh)
Cc1c(C(=O)NNC(=O)c2ccccc2O)oc2ccc(Br)cc12	SR-BI DiI inh 129
CCOC(=O)c1c(C)nc(C)c(C(=O)OCC)c1-c1ccco1	none
O=S1(=O)CCN2N=C(C34CC5CC(CC(C5)C3)C4)SC2=N1	none
Cc1ccc(C(=O)Nc2ccc(C(=O)N/N=C/c3ccccn3)cc2)cc1	SR-BI DiI inh 76
Oc1c(Cl)cc(Cl)cc1/C=N/Nc1ncc(Br)cn1	SR-BI DiI inh 130
CCOc1ccc(CCNC(=O)c2ccc(Cl)c(S(=O)(=O)N3CCOCC3)c2)cc1OCC	SR-BI DiI inh 73
COc1ccccc1C(=O)NC(CCSC)C(=O)NNC(=O)c1ccccc1O (centres undefined)	SR-BI DiI inh 76
Cc1ccc(C(=O)N/C(=C/c2ccc(-c3cccc([N+](=O)[O-])c3)o2)C(=O)NC(C)C)cc1	SR-BI DiI inh 83
CN(C)S(=O)(=O)c1cccc(NC(=O)c2ccccc2SCC(=O)N2CCCC2)c1	none (no result: SR-BI uptake up, SR-BI DiI inh)
O=C(N/N=C/c1cccnc1)c1cccc(Cl)c1	none
COc1ccc2c(=O)c3c(=O)n(-c4ccccc4)c(-c4ccc(C)cc4)nc3oc2c1	SR-BI DiI inh 92
Cc1cccc(NC(=O)c2sc3nc4c(c(-c5cccs5)c3c2N)CN(C)CC4)c1	SR-BI DiI inh 83
COc1ccc(/C=N/N2CCN(c3ccccc3OC)CC2)cc1OC	none
COc1ccccc1NC(=O)NNC(=O)c1cc2ccccc2cc1O	SR-BI DiI inh 94
CC(C)N1CCC1(C)C(=O)Nc1cccc(C#N)c1 (centres undefined)	none (no result: SR-BI uptake up, PKA-R1A act, SR-BI DiI inh, PKA-R2B activ)
COC(=O)C1=CN(c2ccc(F)cc2)C=C(C(=O)OC)C1c1ccc([N+](=O)[O-])cc1	none
CSCCC(NC(=O)COc1ccccc1)C(=O)N1CCCC(C(F)(F)F)C1 (centres undefined)	none
CN(C)C(CNC(=O)c1cccc(S(=O)(=O)NCc2ccccc2)c1)c1ccco1 (centres undefined)	none
Cc1ccc(C(=O)Nc2ccc(N3CCN(C(=O)c4ccco4)CC3)cc2)c(Cl)c1	SR-BI DiI inh 85
COc1ccccc1C(=O)N/C(=C\c1ccccc1)C(=O)NCc1ccco1	none (no result: SR-BI uptake up, SR-BI DiI inh)
CCCOC(=O)c1c(NC(=O)/C=C/c2cnn(C)c2C)sc(C(=O)OCC)c1C	SR-BI DiI inh 76 (no result: Vif inh)
CCCn1c(Sc2nnnn2-c2ccccc2)n[nH]c1=O	SR-BI uptake up 80
Cc1cc(Br)ccc1NC(=O)CN(C)C(=O)c1cc(S(=O)(=O)N(C)C)ccc1N1CCCC1	none
COc1ccc(-c2[nH]n(-c3ccc([N+](=O)[O-])cc3)c(=O)c2C=NCc2ccccc2)cc1	SR-BI DiI inh 87
CCCOc1cccc(C(=O)NC(=S)Nc2cccc(NC(=O)c3ccccc3Cl)c2)c1	SR-BI DiI inh 81
COc1ccc(C(=O)Nc2ccc(NS(=O)(=O)c3ccccc3)cc2)cc1OC	SR-BI DiI inh 74
CC1CC(C)CN(C(=O)c2cc(S(=O)(=O)N3CCCCC3)ccc2Cl)C1 (centres undefined)	none
CCCOc1cccc(C(=O)NC(=S)Nc2ccccc2)c1	none
CC(C)C[C@@H](CN1CCC[C@@H]1CN1C(=S)NC[C@@H]1Cc1ccccc1)N1C[C@H](Cc2ccc(O)cc2)N(CC2CCCCC2)C1=S	none (no result: SR-BI uptake up, PKA-R1A act, SR-BI DiI inh, PKA-R2B activ)
